Data reported in ChEMBL document CHEMBL1147175, “Synthesis of dioxane-based antiviral agents and evaluation of their biological activities as inhibitors of Sindbis virus replication” (Bioorg Med Chem, 2007).
The source made the active and inactive calls. No cut-off for these calls is given here.

How the values were obtained:
[1] = Cytotoxicity against BHK cells by XTT assay; assay type: cell-based, Mesocricetus auratus; conditions: hamster
Method in brief: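 Uninfected BHK cells were treated with a range of compound concentrations. Viability was read with an XTT colorimetric kit, where mitochondrial dehydrogenases form a coloured product read at 450 nm.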

[2] = test system: Sindbis virus; assay: Antiviral activity against Sindbis virus replication in BHK cells at 10^-3 mM after 12 hrs by luciferase assay
[3] = test system: Sindbis virus; assay: Antiviral activity against Sindbis virus replication in BHK cells after 12 hrs by luciferase assay; assay type: functional, organism-based
Method in brief: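 BHK cells grown to confluency were infected with luciferase-reporter Sindbis virus (SIN-IRES-Luc) at MOI below 1. Medium containing compound below cytotoxic concentrations was then added, and cells were incubated 12 h at 37 °C. Luciferase was measured in cell extracts by luminometer. EC50 is the concentration giving a 50% reduction in virus production.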

[4] = Therapeutic index, ratio of EC50 for Sindbis virus to CC50 for BHK cells; assay type: cell-based; conditions: hamster, read-out: TI
Method in brief: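 Therapeutic index was calculated as the […] (XTT viability of uninfected BHK cells).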

[5] = test system: Sindbis virus; assay: Antiviral activity against Sindbis virus replication in BHK cells after 12 hrs by luciferase assay
[6] = in the assay text read “luciferase assay” for “XTT assay”

C1CSC(C[C@H]2COCCO2)(C[C@H]2COCCO2)SC1
CC50 [1]: > 1000 µM
Activity [2]: inactive

ICC[C@@H]1COCCO1
EC50 [3, 6]: 250 µM
CC50 [1]: > 1000 µM

OCCC[C@@H]1COCCO1
CC50 [1]: > 1000 µM
Activity [2]: inactive

OC(C[C@@H]1COCCO1)C[C@@H]1COCCO1
EC50 [3, 6]: 670 µM
CC50 [1]: > 1000 µM

c1ccc(CCCC[C@@H]2COCCO2)cc1
CC50 [1]: > 1000 µM
Activity [2]: inactive

ON=C(C[C@@H]1COCCO1)C[C@@H]1COCCO1
CC50 [1]: > 1000 µM
Activity [2]: inactive

CN(C)CCCN1c2ccccc2Sc2ccc(Cl)cc21 [CHLORPROMAZINE]
EC50 [3, 6]: 8.2 µM
CC50 [1]: 100 µM

OC(CC[C@@H]1COCCO1)C[C@@H]1COCCO1 (stereo not given in full)
CC50 [1]: > 1000 µM
Activity [2]: inactive

C1CSC(C[C@H]2COCCO2)SC1
EC50 [3, 6]: 1000 µM
CC50 [1]: > 1000 µM

OCC[C@H]1COCCO1
CC50 [1]: > 1000 µM
Activity [2]: inactive

CC(O)[C@H]1COCCO1 (stereo not given in full)
EC50 [3, 6]: 99 µM
CC50 [1]: 1000 µM

OC[C@@H]1COCCO1
EC50 [3, 6]: 3.4 µM
CC50 [1]: > 1000 µM
selectivity ratio [4]: > 294

C(C[C@@H]1COCCO1)C[C@H]1COCCO1 (mixture of isomers)
CC50 [1]: > 1000 µM
Activity [2]: inactive

C(C[C@@H]1COCCO1)C[C@@H]1COCCO1
EC50 [3, 6]: 14 µM
CC50 [1]: > 1000 µM
selectivity ratio [4]: > 71

C(CC[C@@H]1COCCO1)CC[C@@H]1COCCO1
EC50 [3, 6]: 1500 µM
CC50 [1]: > 1000 µM

O=C(CCC[C@@H]1COCCO1)C[C@@H]1COCCO1
Activity [2]: inactive

ClCCOC[C@H]1CO1
EC50 [3, 6]: 1000 µM
CC50 [1]: > 1000 µM

ClCCOC[C@@H]1CO1
CC50 [1]: > 5000 µM
EC50 [5]: 1000 µM

OC[C@H]1COCCO1
EC50 [3, 6]: 1500 µM
CC50 [1]: > 5000 µM

C1CSC(CC[C@@H]2COCCO2)SC1
CC50 [1]: > 1000 µM
Activity [2]: inactive

C1CSC(CC[C@@H]2COCCO2)(C[C@@H]2COCCO2)SC1
CC50 [1]: > 1000 µM
Activity [2]: inactive

C(C[C@H]1COCCO1)C[C@H]1COCCO1
CC50 [1]: > 1000 µM
Activity [2]: inactive

COc1ccc(CCN(C)CCC[C@](C#N)(c2ccc(OC)c(OC)c2)C(C)C)cc1OC
EC50 [3, 6]: 1300 µM

C1CSC(C[C@H]2COCCO2)(C[C@@H]2COCCO2)SC1
EC50 [3, 6]: 29 µM
CC50 [1]: > 1000 µM

CON=C(C[C@@H]1COCCO1)C[C@@H]1COCCO1
CC50 [1]: > 1000 µM
Activity [2]: inactive

OCC[C@@H]1COCCO1
EC50 [3, 6]: 1400 µM
CC50 [1]: > 1000 µM

O=C(C[C@@H]1COCCO1)C[C@@H]1COCCO1
CC50 [1]: > 1000 µM
Activity [2]: inactive

O=C(CC[C@@H]1COCCO1)C[C@@H]1COCCO1
CC50 [1]: > 1000 µM
Activity [2]: inactive

O=CC[C@H]1COCCO1
EC50 [3]: 460 µM
CC50 [1]: > 5000 µM

C(CC[C@@H]1COCCO1)C[C@@H]1COCCO1
EC50 [3, 6]: 1500 µM
CC50 [1]: > 1000 µM
